The source of these data is PubChem BioAssay.

Assay [1] can be described thus: Her2 expression decrease, cell viability multiplex – SKBR3 breast tumor cells, AlphaScreen, ATP viability, primary screen (AID 461).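 On Her2 level: lower value means less Her2 protein in the cells.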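 On viability: percent of carrier control wells set as 100% viability.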 Conditions: SKBR3 Her2 protein level, 18-24 h, measured here: SKBR3 viability, ATP luminescence, at 10 µM. For orientation: In Alpha technology, singlet oxygen from a donor bead excites a nearby acceptor bead.
For assay [2], the target named is Receptor tyrosine-protein kinase erbB-2 (Homo sapiens) (UniProt P04626). The description is as above. Conditions: 18-24 h, at 10 µM, stronger effect = lower value.
Sequence of Receptor tyrosine-protein kinase erbB-2 (Homo sapiens) (P04626 whole entry, looked up): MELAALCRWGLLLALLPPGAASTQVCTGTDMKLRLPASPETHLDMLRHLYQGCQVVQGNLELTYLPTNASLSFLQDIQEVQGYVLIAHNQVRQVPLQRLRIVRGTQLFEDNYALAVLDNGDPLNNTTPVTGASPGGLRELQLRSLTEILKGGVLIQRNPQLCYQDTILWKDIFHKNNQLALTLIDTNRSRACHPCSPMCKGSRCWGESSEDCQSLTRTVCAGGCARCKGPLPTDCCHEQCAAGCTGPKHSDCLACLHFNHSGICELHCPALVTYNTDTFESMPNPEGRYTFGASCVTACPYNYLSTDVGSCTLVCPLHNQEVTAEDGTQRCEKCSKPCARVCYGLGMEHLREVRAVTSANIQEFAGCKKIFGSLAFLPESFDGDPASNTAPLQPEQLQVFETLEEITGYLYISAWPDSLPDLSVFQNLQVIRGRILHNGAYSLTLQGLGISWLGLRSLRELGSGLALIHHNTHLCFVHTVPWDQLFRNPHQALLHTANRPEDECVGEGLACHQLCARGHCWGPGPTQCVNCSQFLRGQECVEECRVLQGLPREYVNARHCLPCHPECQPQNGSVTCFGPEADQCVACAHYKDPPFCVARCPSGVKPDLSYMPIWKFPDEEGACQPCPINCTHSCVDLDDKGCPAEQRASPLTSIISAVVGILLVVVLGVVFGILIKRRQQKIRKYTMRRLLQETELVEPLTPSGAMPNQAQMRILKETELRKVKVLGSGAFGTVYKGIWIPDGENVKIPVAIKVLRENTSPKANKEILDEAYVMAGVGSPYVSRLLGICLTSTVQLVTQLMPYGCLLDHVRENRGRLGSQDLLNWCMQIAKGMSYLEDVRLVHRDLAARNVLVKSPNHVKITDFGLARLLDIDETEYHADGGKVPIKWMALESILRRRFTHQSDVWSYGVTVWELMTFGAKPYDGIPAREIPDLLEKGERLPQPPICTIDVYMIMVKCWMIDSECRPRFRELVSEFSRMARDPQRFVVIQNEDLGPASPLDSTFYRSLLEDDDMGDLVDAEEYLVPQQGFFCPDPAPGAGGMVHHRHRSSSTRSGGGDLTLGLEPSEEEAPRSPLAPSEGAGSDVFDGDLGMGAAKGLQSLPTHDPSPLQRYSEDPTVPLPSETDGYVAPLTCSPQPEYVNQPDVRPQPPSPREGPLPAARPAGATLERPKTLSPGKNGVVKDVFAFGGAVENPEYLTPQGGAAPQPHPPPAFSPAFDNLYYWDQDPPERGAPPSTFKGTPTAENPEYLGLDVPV
Assay [3] in a line: reduced viability of SK-BR-3 breast cancer cells – cell-based, 24 h, human, pilot screen (AID 572;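 active means viability at or below 10% of carrier control in both of two separate runs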;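 further: compound exposure lasted between 18 and 24 h rather than exactly 24 h; 100% = carrier-treated control wells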). Conditions: SK-BR-3 viability, CellTiter-Glo luminescence, at 10 µM, stronger effect = lower value.
Assay [4] is described as follows: HUVEC growth inhibition – cell-based, human, primary screen (AID 575;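 active means viability at or below 30% in both replicate assays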;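 further: 100% = median of untreated cell wells with 0.1% DMSO on each plate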). Conditions: HUVEC proliferation, CellTiter-Glo luminescence, 72 h; at 10 µM; stronger effect = lower value. In outline: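 material = primary HUVEC, no more than 12 passages | input = 1250 cells per well | controls = vehicle and MePR control wells | measured by = CTG luminescence | times = 72 h compound incubation | format = collagen-coated 384-well format | read-out = % viability vs DMSO wells | doses = single 10 µM dose, 0.1% DMSO, from 5x medium stock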

The nature of assay [5]: H69AR cell proliferation blockers – human, duplicate replicates, primary screen (AID 580;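 active means viability at or under a set limit in both replicates, limit being median viability minus 3 SD, cut at about 48% in these data, passing the limit was not always enough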;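 further: 100% = mean luminescence of untreated wells and 0% = no signal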). Conditions: H69AR lung tumor cells viability, ATP luminescence, 72 h; at 10 µM; stronger effect = lower value.
The nature of assay [6]: MRP1 drug-resistance reversers in H69AR cells – cell-based, doxorubicin co-treatment, pilot screen (AID 601;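 active means viability loss from added drug above about 55%, and viability with drug at most 40%, in both replicates, limit read from the data, passing the limit was not always enough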). Conditions: CellTiter-Glo, 72 h, at 10 µM; for differential viability (reversal): stronger effect = higher value. A general note: In ATP-based viability assays light output follows the ATP content of the culture.
The nature of assay [7]: yeast transport mutant growth inhibition pilot in 384-well plates, post-Golgi transport modulator project (AID 636; in the data active means inhibition above about 31%). Conditions: absorbance 615 nm, about 18 h, stronger effect = higher value.
The nature of assay [8]: growth suppression of yeast trafficking mutant, preliminary HTS, modulators of trafficking downstream of Golgi apparatus project, 1536-format plate, OD 615 nm (AID 637; in the data active means inhibition above about 30%). Conditions: yeast transport mutant growth, absorbance 615 nm, 18 h; stronger effect = higher value.
[9] abbreviates: H69AR cells + 2 uM doxorubicin, measured here: viability with 2 uM doxorubicin, stronger effect = lower value.
Setting [10] is: H69AR cells, compound alone cytotoxicity.

Each structure is given as a SMILES string. Activity calls are given as the source filed them.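 How the source made its calls, unless noted: active means Her2 level under about 52% in both replicate screens, with viability over 70% of control (limit read from the data); inconclusive means Her2 under the limit in one screen only, or viability under 70%; inactive means Her2 level above the set limit.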

As to `CNC(=O)CSc1nnc(-c2cccc(S(=O)(=O)N3CCOCC3)c2)n1-c1ccc(F)cc1`, the viability in assay [1] is 78.5%; in assay [3], 78.5% (inactive); in assay [4], 99.9% (inactive); in assay [5], 93.2% (inactive); in assay [6] (setting [9]), 98.5%; in assay [6] (setting [10]), 93.2%. In addition, the Her2 level in assay [2] was 95% (inactive). Moreover, the differential viability (reversal) in assay [6] (H69AR cells + 2 uM doxorubicin) was -5.28% (inactive). Further, the inhibition is 0% (inactive) in assay [7] and -2.5% (inactive) in assay [8].
On to `C=CCOc1ccc(/C=N/n2cncn2)cc1OC`, for which the viability in assay [1] was 85%; in assay [3], 85% (inactive); in assay [4], 103% (inactive); in assay [5] it was 94.6% (inactive); in assay [6] (setting [9]), 86.2%; in assay [6] (setting [10]), 94.6%. In addition, the Her2 level in assay [2] was 112% (inactive). For the same compound, the differential viability (reversal) in assay [6] (H69AR cells + 2 uM doxorubicin) is 8.46% (inactive). Further, the figures for the inhibition in assay [7] and in assay [8] were 9.86% (inactive) and 16.8% (inactive), respectively.
Regarding `O=C1CC(c2cccc(Cl)c2)CC(O)=C1C=NCCCO` (stereo not given), the viability is 102% in assay [1]; 102% (inactive) in assay [3]; 83.7% (inactive) in assay [4]; 103% (inactive) in assay [5]; 98.1% in assay [6] (setting [9]); 103% in assay [6] (setting [10]). Also, in assay [2], the Her2 level was 90.5% (inactive). The differential viability (reversal) in assay [6] (H69AR cells + 2 uM doxorubicin) is 4.62% (inactive). Moreover, the values for the inhibition in assay [7] and in assay [8] were -6.27% (inactive) and -0.33% (inactive), respectively.
For `O=C(OCC#CCSc1nc2ccccc2o1)c1ccco1`, the viability in assay [1] was 112%; in assay [3] it was 112% (inactive); in assay [4], 80.4% (inactive); in assay [5], 80.4% (inactive); in assay [6] (setting [9]), 82.2%; in assay [6] (setting [10]), 80.4%. Moreover, in assay [2], the Her2 level is 84% (inactive). For the same compound, in assay [6] (H69AR cells + 2 uM doxorubicin), the differential viability (reversal) was -1.78% (inactive). In addition, the results for the inhibition in assay [7] and in assay [8] were -6.67% (inactive) and -7.7% (inactive), respectively.
Turning to `CCOC(=O)C1CCCN(Cc2nc(N)nc(Nc3ccc(C)cc3)n2)C1` (stereo not given), the viability was 99.5% in assay [1]; 99.5% (inactive) in assay [3]; 80% (inactive) in assay [4]; 87.4% (inactive) in assay [5]; 88.6% in assay [6] (setting [9]); 87.4% in assay [6] (setting [10]). Further, the Her2 level in assay [2] was 78% (inactive). Moreover, the differential viability (reversal) in assay [6] (H69AR cells + 2 uM doxorubicin) is -1.19% (inactive). Also, the inhibition is 0% (inactive) in assay [7] and 7.54% (inactive) in assay [8].
For the compound `Cc1occc1-c1nnc(SCC(=O)c2ccc(F)cc2)n1Cc1ccco1`, the viability in assay [1] was 77.5%; in assay [3], 77.5% (inactive); in assay [4], 84.1% (inactive); in assay [5] it was 85.3% (inactive); in assay [6] (setting [9]), 82.2%; in assay [6] (setting [10]), 85.3%. In assay [2], the Her2 level is 82% (inactive). Besides, in assay [6] (H69AR cells + 2 uM doxorubicin), the differential viability (reversal) is 3.13% (inactive). Besides, the inhibition in assay [7] is -1.33% (inactive); in assay [8], -0.16% (inactive).
On to `Cc1cc(Nc2ccc(C(=O)O)cc2)n2nc(C)nc2n1`, for which the viability in assay [1] was 101%; in assay [3], 101% (inactive); in assay [4], 90.5% (inactive); in assay [5], 109% (inactive); in assay [6] (setting [9]), 99.2%; in assay [6] (setting [10]), 109%. Besides, the Her2 level in assay [2] is 96.5% (inactive). Further, in assay [6] (H69AR cells + 2 uM doxorubicin), the differential viability (reversal) is 9.93% (inactive). Besides, the inhibition is -4.67% (inactive) in assay [7] and 4.92% (inactive) in assay [8].
Take `Cc1cc(NC(c2cccnc2)c2c(C)[nH]c3ccccc23)no1` (stereo not given): the viability is 97% in assay [1]; 97% (inactive) in assay [3]; 85.1% (inactive) in assay [4]; 89% (inactive) in assay [5]; 97% in assay [6] (setting [9]); 89% in assay [6] (setting [10]). The Her2 level in assay [2] was 76% (inactive). Also, the differential viability (reversal) in assay [6] (H69AR cells + 2 uM doxorubicin) was -8.09% (inactive). In addition, the values for the inhibition in assay [7] and in assay [8] were -5.6% (inactive) and 3.61% (inactive), respectively.
On to `C=CCn1c(COc2ccccc2F)nnc1SCC(=O)N1CC(=O)Nc2ccccc21`, for which the viability in assay [1] is 92%; in assay [3] it was 92% (inactive); in assay [4], 109% (inactive); in assay [5], 92.2% (inactive); in assay [6] (setting [9]) it was 89.3%; in assay [6] (setting [10]) it was 92.2%. Besides, in assay [2], the Her2 level was 104% (inactive). Further, the differential viability (reversal) in assay [6] (H69AR cells + 2 uM doxorubicin) was 2.88% (inactive). For the same compound, the values for the inhibition in assay [7] and in assay [8] were -4.46% (inactive) and 51.5% (active), respectively.
Regarding `COc1ccc(C2C(=O)N(C3CCCCC3)CC(=O)N2Cc2ccco2)cc1` (stereo not given), the viability was 110% in assay [1]; 110% (inactive) in assay [3]; 95.9% (inactive) in assay [4]; 97.7% (inactive) in assay [5]; 79.5% in assay [6] (setting [9]); 97.7% in assay [6] (setting [10]). For the same compound, the Her2 level in assay [2] is 91.5% (inactive). Further, the differential viability (reversal) in assay [6] (H69AR cells + 2 uM doxorubicin) is 18.2% (inactive). Further, the values for the inhibition in assay [7] and in assay [8] were -6.67% (inactive) and 1.45% (inactive), respectively.
With `O=C(CCn1nc(-c2ccc(Cl)cc2)ccc1=O)N1CCN(c2ccccn2)CC1`, the viability in assay [1] is 96.5%; in assay [3] it was 96.5% (inactive); in assay [4], 101% (inactive); in assay [5] it was 91.1% (inactive); in assay [6] (setting [9]) it was 95.9%; in assay [6] (setting [10]), 91.1%. The Her2 level in assay [2] was 92.5% (inactive). Also, the differential viability (reversal) in assay [6] (H69AR cells + 2 uM doxorubicin) was -4.79% (inactive). For the same compound, the inhibition is -3.42% (inactive) in assay [7] and -3.87% (inactive) in assay [8].
For `O=C(CSc1nnc2ncccn12)N1CCCCCC1`, the viability is 102% in assay [1]; 102% (inactive) in assay [3]; 103% (inactive) in assay [4]; 107% (inactive) in assay [5]; 91.3% in assay [6] (setting [9]); 107% in assay [6] (setting [10]). Further, the Her2 level in assay [2] is 85% (inactive). Further, the differential viability (reversal) in assay [6] (H69AR cells + 2 uM doxorubicin) was 15.6% (inactive). Also, the inhibition in assay [7] was -3.84% (inactive); in assay [8], -7.3% (inactive).
On to `CCS(=O)(=O)NCCc1cc2c(OC)ccc(OC)c2[nH]c1=O`, for which the viability in assay [1] is 95.5%; in assay [3], 95.5% (inactive); in assay [4], 106% (inactive); in assay [5], 98.8% (inactive); in assay [6] (setting [9]), 86.8%; in assay [6] (setting [10]), 98.8%. Moreover, the Her2 level in assay [2] is 88.5% (inactive). Moreover, in assay [6] (H69AR cells + 2 uM doxorubicin), the differential viability (reversal) is 12.1% (inactive). Further, the inhibition in assay [7] was -9.45% (inactive); in assay [8], 0.48% (inactive).
For the compound `CCCCCc1c(C)nc(Nc2nc(C)c3cc(OC)ccc3n2)[nH]c1=O`, the viability is 92.5% in assay [1]; 92.5% (inactive) in assay [3]; 55.2% (inactive) in assay [4]; 78% (inactive) in assay [5]; 55.7% in assay [6] (setting [9]); 78% in assay [6] (setting [10]). Besides, the Her2 level in assay [2] is 85.5% (inactive). In addition, the differential viability (reversal) in assay [6] (H69AR cells + 2 uM doxorubicin) was 22.3% (inactive). Moreover, the inhibition in assay [7] was -7.7% (inactive); in assay [8], 11.1% (inactive).

The viability is a read-out of living cells in per cent, often relative to untreated cells. By inhibition is commonly meant the drop in the measured response relative to a control, in per cent.
